Molecules are shown by their SMILES. Activity calls are given as the source filed them. The rule behind the calls is not given here.

Holding throughout (assay type): cell-based
Experiment [1] addresses T1, Neuronal acetylcholine receptor subunit alpha-7 (Homo sapiens, UniProt P36544). The experiment in a line: Positive allosteric modulation of human alpha7 nAChR expressed in Xenopus oocytes assessed as potentiation of ACh-induced response at 10 uM measured over 120 secs by two-electrode voltage clamp method. On the technique in general: In two-electrode clamp one electrode senses voltage and the other passes current.

In experiment [2] the target is T1, Neuronal acetylcholine receptor subunit alpha-7. The experiment in a line: Allosteric agonist activity at human alpha7 nAChR expressed in Xenopus oocytes at 10 uM measured over 120 secs by two-electrode voltage clamp method. The method in brief:
(§1)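 Xenopus oocytes expressing human α7 receive control 60 μM ACh, then 10 μM drug alone or with 10 μM of the other enantiomer. Pre-incubation is 30 s or 5 min, followed by ACh to assess potentiation. Responses are measured over a 120-second interval from the start of drug application. Potentiation is followed over 20 minutes. Two-electrode voltage clamp.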

Experiment [3] has the same target. The experiment can be described thus: Positive allosteric modulation of human alpha7 nAChR expressed in Xenopus oocytes assessed as potentiation of ACh-induced response after 20 secs by two-electrode voltage clamp method.
For experiment [4] the target is unchanged. The experiment can be described thus: Positive allosteric modulation of human alpha7 nAChR expressed in Xenopus oocytes assessed as potentiation of ACh-induced response at 10 uM preincubated for 5 mins measured over 20 mins by two-electrode voltage clamp method. The procedure, abridged: as §1
Experiment [5] shares this target. The experiment in a line: Allosteric agonist activity at human alpha7 nAChR expressed in Xenopus oocytes at 10 uM preincubated for 5 mins by two-electrode voltage clamp method. The method in brief: as §1
For experiment [6] the target is unchanged. The experiment in a line: Allosteric agonist activity at human alpha7 nAChR expressed in Xenopus oocytes after 20 secs by two-electrode voltage clamp method. The procedure, abridged:
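Human α7 nAChR in Xenopus oocytes under two-electrode voltage clamp. Control applications of 60 μM ACh come first, then a standard 20-second drug application over a range of concentrations. Net-charge response is normalized to the mean of the two initial ACh controls. At least four oocytes per condition. EC50 is taken from the concentration-response curve.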

The target is the same in experiment [7]. The experiment can be described thus: Positive allosteric modulation of human alpha7 nAChR expressed in Xenopus oocytes assessed as potentiation of ACh-induced response at 10 uM treated 4 mins prior to ACh addition by two-electrode voltage clamp method.
Experiment [8] has the same target. The experiment in a line: Positive allosteric modulation of human alpha7 nAChR expressed in Xenopus oocytes assessed as potentiation of ACh-induced response at 30 uM measured over 5 mins by two-electrode voltage clamp method in presence of choline. The procedure, abridged: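 α7-expressing Xenopus oocytes get control 60 μM ACh applications, then 300 μM choline together with 30 μM drug (racemate or single enantiomer). Potentiation is measured by two-electrode voltage clamp and normalized to the initial ACh controls.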

For experiment [9] the target is unchanged. The experiment in a line: Agonist activity at human alpha7 nAChR expressed in Xenopus oocytes at 60 uM after 5 mins by two-electrode voltage clamp method relative to ACh.
Experiment [10] shares this target. The experiment in a line: Potency index, ratio of ACh EC50 to compound EC50 for human alpha7 nAChR expressed in Xenopus oocytes.

T1 sequence (P36544 whole entry): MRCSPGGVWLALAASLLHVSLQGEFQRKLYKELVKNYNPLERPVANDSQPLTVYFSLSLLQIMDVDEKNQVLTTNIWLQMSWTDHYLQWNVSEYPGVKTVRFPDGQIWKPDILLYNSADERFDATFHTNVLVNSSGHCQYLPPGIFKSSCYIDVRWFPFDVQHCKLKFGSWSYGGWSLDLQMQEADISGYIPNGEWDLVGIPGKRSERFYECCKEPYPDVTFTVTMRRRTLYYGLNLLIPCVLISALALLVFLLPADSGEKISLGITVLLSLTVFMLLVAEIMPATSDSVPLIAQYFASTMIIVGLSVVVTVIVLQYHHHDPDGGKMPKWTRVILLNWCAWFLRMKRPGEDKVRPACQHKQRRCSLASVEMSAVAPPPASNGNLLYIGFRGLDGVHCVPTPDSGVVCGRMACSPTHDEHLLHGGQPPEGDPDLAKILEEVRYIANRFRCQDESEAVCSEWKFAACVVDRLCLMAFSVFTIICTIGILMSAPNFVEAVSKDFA

Regarding `NS(=O)(=O)c1ccc2c(c1)[C@@H]1C=CC[C@@H]1[C@H](c1ccc(Br)cc1)N2`, the result in [1] and in experiment [2] was inactive.
In the case of `NS(=O)(=O)c1ccc2c(c1)[C@H]1C=CC[C@H]1[C@@H](c1ccc(Br)cc1)N2`, the Activity entry in experiment [3] is “Dose-dependent effect”. The result in experiment [4], in experiment [5], in experiment [2], in [7] and in experiment [8] was Active. Further, the EC50 (commonly the concentration needed to bring the measured effect to its halfway point) in experiment [6] came to 28 µM.
Take `NS(=O)(=O)c1ccc2c(c1)[C@H]1C=CC[C@H]1C(c1ccc(Br)cc1)N2` (mixture of isomers): the fold change (FC) in experiment [9] came to 45. In experiment [8], the result was Active. Besides, in experiment [10], the Ratio EC50 was 8.

Source of the values: ChEMBL document CHEMBL3085762, “Expeditious synthesis, enantiomeric resolution, and enantiomer functional characterization of (4-(4-bromophenyl)-3a,4,5,9b-tetrahydro-3H-cyclopenta[c]quinoline-8-sulfonamide (4BP-TQS): an allosteric agonist-positive allosteric modulator of α7 nicotinic acetylcholine receptors” (J Med Chem, 2013).
